High-throughput results: PubChem BioAssay, Broad Institute
HIV Env fusion – blocks HIV Env-driven cell-cell fusion. HeLa-JRFL Env/CEM21 cell fusion, luciferase. inhibition, % at 12.3 µM. actives 1.1% (n = 360,000);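 active = mean replicate inhibition score of at least 50 and every replicate individually at or above 50; inconclusive = only one of the two criteria met; inactive = mean below 50 and not all replicates reaching 50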;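 note: 0% = plate neutral controls and 100% = maraviroc near 300 nM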
CDK5 inh – blocks human CDK5/p35 kinase activity | Q00535+Q15078 | Recombinant CDK5/p35, ADP-Glo luminescence, 60 min | inhibition, % at 10 µM | actives 0.01% (n = 330,000);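 active = highest replicate inhibition of at least 50% and at least 75% of replicates reaching 50%; inconclusive = only one of the two criteria met; inactive = both criteria failed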;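 note: plate controls were DMSO neutral control for no effect and GW8510 at 10 µM for full effect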
Target sequence (Q00535 whole entry, looked up): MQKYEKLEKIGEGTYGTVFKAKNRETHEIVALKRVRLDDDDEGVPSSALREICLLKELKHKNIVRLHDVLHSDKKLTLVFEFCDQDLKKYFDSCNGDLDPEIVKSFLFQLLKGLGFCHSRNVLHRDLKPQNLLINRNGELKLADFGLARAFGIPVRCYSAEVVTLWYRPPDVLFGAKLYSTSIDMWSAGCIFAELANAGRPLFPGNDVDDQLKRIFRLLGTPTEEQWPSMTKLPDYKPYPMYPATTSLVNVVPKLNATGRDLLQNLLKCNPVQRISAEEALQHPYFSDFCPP
Target sequence (Q15078 whole entry, looked up): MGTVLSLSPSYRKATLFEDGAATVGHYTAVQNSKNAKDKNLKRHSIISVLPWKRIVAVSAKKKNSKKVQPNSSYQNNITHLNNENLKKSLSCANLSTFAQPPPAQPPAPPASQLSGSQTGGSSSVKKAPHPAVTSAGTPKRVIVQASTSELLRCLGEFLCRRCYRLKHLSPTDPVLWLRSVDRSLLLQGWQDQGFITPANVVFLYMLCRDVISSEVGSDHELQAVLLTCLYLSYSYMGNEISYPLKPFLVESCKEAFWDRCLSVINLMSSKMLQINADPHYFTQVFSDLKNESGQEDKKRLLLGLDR
dFosB act – activators of mouse delta FosB homodimer; purified delta FosB, TAMRA-CDK5 oligo fluorescence polarization; percent of positive-control signal above neutral wells; actives 0.99% (n = 340,000); AID 493131; P13346; activation, % at 25 µM;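 active = mean activation above about 17%, with every replicate also reaching it, limit read from the data, passing the limit was not always enough; inconclusive = only one of the two conditions met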
PAX8 inh HTS – inhibitors of PAX8 transcriptional activity in RMG-I cells; RMG-I TPO-luciferase reporter, SteadyGlo, 24 h; inhibition, % at 12.6 µM; actives 1.2% (n = 360,000); AID 652154;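 active = mean replicate inhibition at least 60% with every replicate also reaching 60%; inconclusive = only one of the two criteria is met; inactive = mean below 60% and not all replicates reaching 60%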;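 note: luciferase light reporting Pax8 driven TPO promoter activity; plate controls were median of neutral control wells for no effect and mitoxantrone controls for full effect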
INS-1E GSIS act – GLuc luminescence reporter in INS-1E cells, primary screen for activators of glucose-dependent secretion of insulin. AID 743287. activation, % at 16.6 µM. INS-1E GLuc reporter insulin secretion, 2-3 h. actives 0.61% (n = 370,000);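 active = lowest replicate activation of at least 40%, so every replicate reaches that level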;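 note: 0% = median of neutral control wells and 100% = median of IBMX positive control wells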
Cneo AK release – Cryptococcus neoformans lysis via adenylate kinase release; lysis activity, % at 15 µM; C. neoformans lysis, adenylate kinase release luminescence, 4 h; normalised: neutral wells 0, clomiphene wells 100; actives 0.2% (n = 360,000);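 active = mean lysis activity across replicates of at least 80%, whatever share of replicates individually reach that level; inactive = mean lysis activity below 80%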
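Assay system: Cryptococcus neoformans yeast cells / Dosing: single-point compound dose / Timing: 4 h at 37 °C static, read 1 h later / Measured by: luminescence of released adenylate kinase using an AK detection reagent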
An asterisk follows results filed as active; u = inconclusive; x = no result given; [ ] = dose if it differs, or a comment. The list is not random: actives were taken first. Their share in the collection is about 2.9%.

SMILES	HIV Env fusion	CDK5 inh	dFosB act	PAX8 inh HTS	INS-1E GSIS act	Cneo AK release
O=C(O)C[C@@H]1C=C[C@H](NC(=O)c2ccncc2)[C@@H](CO)O1	2[16.7 µM]	x	x	-11	6	0
COc1ccc(NC(=O)N(C)C[C@H]2Oc3ccc(NC(=O)C4CC4)cc3C(=O)N([C@H](C)CO)C[C@H]2C)cc1	9[16.7 µM]	x	x	6	13	-5
CC(=O)c1sc(NC(=O)CCNC(=O)c2ccco2)nc1-c1ccccc1	62*	1	-21	11	-8	0
CCOC(=O)[C@]12CCC=C1N(Cc1cccc3ccccc13)C(=O)[C@H](CC(=O)NCC13CC4CC(CC(C4)C1)C3)C2	-62	x	x	5	9	x
C[C@H]1O[C@@H](O[C@H]2[C@@H](O)C[C@H](O[C@H]3[C@@H](O)C[C@H](O[C@H]4CC[C@@]5(C)[C@H](CC[C@@H]6[C@@H]5C[C@@H](O)[C@]5(C)[C@@H](C7=CC(=O)OC7)CC[C@]65O)C4)O[C@@H]3C)O[C@@H]2C)C[C@H](O)[C@@H]1O	86*	-1	-5	109*	x	0
CCOc1cccc(C(=O)Nc2ccc(N3CCCC3)cc2)c1	-3	0	-2	-15	2	2
Cc1ccc2nc(NC(=O)CN(C)S(=O)(=O)c3ccc(Br)s3)sc2c1	x	3	-2	x	x	3
C#CCN(C[C@H]1[C@H](OC(=O)Nc2c(C)noc2C)[C@H](OC(=O)Nc2c(C)noc2C)C[C@@H](C(=O)OC)[C@H]1C(=O)OC)S(=O)(=O)c1ccc(C)cc1	5	x	x	97*	-6	4
C[C@@H]1CN([C@H](C)CO)C(=O)c2cccc(NS(=O)(=O)c3ccc(Cl)cc3)c2O[C@H]1CN(C)CC1CC1	-3[16.7 µM]	x	x	-4	11	0
CO[C@H]1CN(C)C(=O)c2ccc(NC(=O)c3cc(C)on3)cc2OC[C@@H](C)NC[C@H]1C	x	x	x	x	4	-3
O=c1c(O)cccc2cc(O)c(O)c(O)c12	56*	44	-11	41	4	-2
Clc1ccc2c(N/N=C/c3cccc(Br)c3)ccnc2c1	6	0	52*	0	-2	-1
Cc1ccc(/C=C2\SC(=S)N(CCC(=O)NNS(=O)(=O)c3ccccc3)C2=O)cc1	24	3	22*	-26	6	0
C[C@@H]1CCCCO[C@@H](CN(C)S(=O)(=O)c2ccccc2)[C@H](C)CN([C@H](C)CO)C(=O)c2cc(NC(=O)Nc3cccc4ccccc34)ccc2O1	-47[16.7 µM]	x	x	-17	29	6
C(=C\c1ccc(C2[C@@H]3CN(Cc4ccccn4)C[C@H]2N3)cc1)/c1ccccc1 (stereo not given in full)	x	x	x	-21	-28	x
O=C(Nc1ccc2nc(-c3ccccc3)[nH]c2c1)c1cccs1	x	1	5	x	-13	-2
Cc1noc(C)c1NC(=O)Nc1ccc2c(c1)C(=O)N([C@@H](C)CO)C[C@@H](C)[C@@H](CN(C)Cc1ccc(Cl)c(Cl)c1)O2	-17[16.7 µM]	x	x	-21	-23	x
C[C@@H]1CN([C@H](C)CO)C(=O)c2c(c3ccccc3n2C)-c2ccccc2CO[C@@H]1CN(C)Cc1ccc(-c2ccccc2)cc1	x	x	x	18	-25	x
Cc1cccc(-c2cc3nc4c(c(N5CCCC(O)C5)n3n2)CCC4)c1 (stereo not given)	-144	3	-16	x	86*	-2
COc1ccc([N+](=O)[O-])cc1NC(=O)C(C)OC(=O)c1ccccc1C(=O)c1ccc(Cl)cc1 (stereo not given)	85*	1	-9	24	-5	x
O=C(C1CCOCC1)N1CC(=O)N2[C@H](C1)[C@H](c1ccc(C#CC3CCCC3)cc1)[C@@H]2CO	x	x	x	x	0	x
Cc1ccc(NC(=O)c2ccccc2-c2ccccc2C(=O)O)cc1C	16	-1	2	-1	45*	x
COC(=O)c1ccc(CSc2n[nH]c(C)n2)o1	x	0	2	78*	-7	0
C=CCNc1nc(Cl)nc(NCc2ccco2)n1	-41	0	-3	-29	0	-4
CCCCc1c(-c2cccc(OC)c2)ncn1CCc1ccccc1OC	32	x	x	14	80*	x
SMILES	HIV Env fusion	CDK5 inh	dFosB act	PAX8 inh HTS	INS-1E GSIS act	Cneo AK release
CSCc1cc(N2CCOCC2)nc(SCc2ccc(Cl)c(Cl)c2)n1	63*	1	-4	x	-14	3
O=C(C[C@H]1CC[C@H]2[C@@H](COC[C@@H](O)CN2S(=O)(=O)c2cccc(F)c2)O1)Nc1ccc(-c2ccccc2)cc1	x	x	x	-23	-5	2
CO[C@@H]1CN(C)C(=O)c2ccc(NC(=O)Cc3ccccc3)cc2OC[C@H](C)N(CC2CC2)C[C@H]1C	-11[16.7 µM]	x	x	-12	-8	-3
COC1=CC(=O)C(OC)=C(OC)C1=O	-13	1	-1	-124	44*	-3
O=C(C[C@@H]1C=C[C@@H](NC(=O)C2CCC2)[C@@H](CO)O1)NC1CCC1	-12[16.7 µM]	x	x	7	13	0
CCCCc1c(-c2ccc(F)cc2F)ncn1CCc1ccccc1OC	17	x	x	1	120*	x
CCCC#Cc1ccc2c(c1)O[C@@H](CN(C)S(=O)(=O)c1cccc(OC)c1)[C@@H](C)CN([C@@H](C)CO)S2(=O)=O	50[16.7 µM]	x	x	66*	-15	-1
COc1cc2c(c(OC)c1OC)-c1ccc(OC)c(=O)cc1C(NC(C)=O)CC2 (stereo not given)	-111	-1	9	96*	4	0
O=C([C@@H]1[C@@H](CO)[C@@H]2Cn3c(cccc3=O)[C@@H]2N1CCC(F)(F)F)N1CCCCC1	x	x	x	x	6	102*
N#C[C@H]1[C@H](c2ccccc2)[C@@H](CO)N1S(=O)(=O)c1ccc(-c2ccccc2)cc1	17[16.7 µM]	x	x	34	3	-2
O=C(Cn1ncc(Cl)c(Cl)c1=O)N1CCN(S(=O)(=O)c2ccc3ccccc3c2)CC1	-15	1	-8	97*	-1	-3
C/C=C/c1ccc([C@@H]2[C@@H](CN(CC(C)C)C(C)=O)N(C(C)=O)[C@H]2CO)cc1	x	x	x	-4	-6	-20
Cc1ccc(-n2nc(C)c(NC(=O)CCl)c2C)cc1C	-117	0	5	112*	29	1
C[C@H](CO)N1C[C@H](C)[C@H](CN(C)C(=O)C2CCCCC2)OCCCC[C@H](C)Oc2ccc(NS(=O)(=O)c3ccc(Cl)cc3)cc2C1=O	-135[16.7 µM]	x	x	u	0	1
C#CCN(Cc1cccc(F)c1)C(=O)c1nnc2c3cc(F)ccc3n(S(=O)(=O)c3ccc(OC)cc3)c2n1	17	x	x	2	26	x
COc1ccc(-c2csc(Nc3ccc(Oc4ccccc4)cc3)n2)cc1	77*	x	x	-11	18	-13
